# JNK3 blocker: inhibitors of human JNK3 kinase; purified JNK3 kinase activity, HTS; inhibition, % at 8 µM; hit rate 0.61% among 60,000; in the data active = inhibition above about 17%
# ROCK2 inh: inhibitors of human Rho kinase 2; inhibition, % at 6 µM; O75116; purified ROCK2, Kinase-Glo ATP depletion luminescence; AID 604; hit rate 0.35% among 60,000;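 active = inhibition above the screen-wide mean inhibition plus 3 SD, cut at about 18% in these data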
# PKA inh: blocks human protein kinase A activity. P17612. inhibition, % at 6 µM. hit rate 0.1% among 65,000. PKA Kemptide phosphorylation, Kinase-Glo ATP luminescence. AID 524;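 active = inhibition above the screen-wide mean inhibition plus 3 SD, cut at about 21% in these data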
# HEK293 NFkB inh: inhibitors of the PMA/ionomycin-induced NF-kB reporter in HEK293 cells | HEK-293 NF-kB luciferase reporter, luminescence | inhibition, % at 3 µM | hit rate 0.21% among 62,000 | AID 465;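 active = inhibition above the mean of all tested compounds plus 3 SD, cut at about 40% in these data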
#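 Reagent: PMA plus ionomycin mix as NF-kB-activating stimulus. Assay system: NF-kB luciferase reporter HEK-293 cells. Technique: luminescence from luciferase substrate reagent. Incubation: 1 h compound pre-incubation, 16 h PMA/ionomycin at 37 °C. Benchmarks: DMSO only as uninhibited control, 10 µM reference inhibitor as full inhibition. Repeats: tested once.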
# Numbers stand for hits; n = inactive. Most compounds without a hit are left out; they make up all but 0.64% or so of the library.
SMILES,JNK3 blocker,ROCK2 inh,PKA inh,HEK293 NFkB inh
CCOC(=O)C1SC2(C(F)F)CC1(O)c1c(c(OC)c3occc3c1OC)O2 (configuration not stated),n,n,n,n
O=C(CCCCCn1c(=S)[nH]c2ccccc2c1=O)N1CCC2(CC1)OCCO2,28,n,n,n
CC1(C)CN=C(NCc2ccccc2Cl)S1,n,n,n,n
O/N=C/c1c[nH]c2ccccc12,n,82,64,n
CCn1nc(-c2ccccc2)nc2c(=O)n(C)c(=O)nc1-2,55,72,n,90
Cn1c(=O)n(CC(=O)N2CCC3(CC2)OCCO3)c(=O)c2ccccc21,n,n,n,n
